Tests used:
Conditions in all cases: Bos taurus; call rule not given here
[1] = system: O=c1oc2c(O)c(O)cc3c(=O)oc4c(O)c(O)cc1c4c23; assay: (§1) Induction of H2O2-inactivated bovine milk lactoperoxidase pseudo-halogenating activity assessed as increase in hypothiocyanate formation by measuring substrate Kcat using thiocyanate as substrate by Lineweaver-Burk plot
In short: (§2)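 Bovine milk LPO, lyophilized (about 80% purity), 5 nM final, in PBS (10 mM, pH 7.4) at 37 °C with 2 mM SCN−, 50 μM TNB and 80 μM H2O2. Compounds from 5 or 10 mM DMSO stocks, final 0.01–500 μM. −OSCN formation followed at 412 nm as TNB conversion to DTNB in a plate reader. KM, Vmax, kcat and specificity constant from Lineweaver–Burk plots. Mean ± SD, n = 3.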

[2] = system: O=C(OC[C@H]1O[C@@H](OC(=O)c2cc(O)c(O)c(O)c2)[C@H](OC(=O)c2cc(O)c(O)c(O)c2)[C@@H](OC(=O)c2cc(O)c(O)c(O)c2)[C@@H]1OC(=O)c1cc(O)c(O)c(O)c1)c1cc(O)c(O)c(O)c1; assay: as §1; in short: as §2
[3] = system: O=C(/C=C/c1ccc(O)c(O)c1)O[C@@H]1C[C@](O)(C(=O)O)C[C@@H](O)[C@H]1O; assay: as §1; in short: as §2
O=C(O)c1cc(O)c(O)c(O)c1 [4] = assay: as §1; in short: as §2
[5] = system: Oc1cc(O)c2c(c1)O[C@H](c1ccc(O)c(O)c1)[C@H](O)[C@H]2c1c(O)cc(O)c2c1O[C@H](c1ccc(O)c(O)c1)[C@H](O)[C@H]2c1c(O)cc(O)c2c1O[C@H](c1ccc(O)c(O)c1)[C@H](O)C2; assay: as §1; in short: as §2
[6] = system: Oc1cc(O)c2c(c1)O[C@@]1(c3ccc(O)c(O)c3)Oc3cc(O)c4c(c3[C@@H]2[C@H]1O)O[C@H](c1ccc(O)c(O)c1)[C@H](O)C4; assay: as §1; in short: as §2
[7] = system: O=C(O[C@@H]1Cc2c(O)cc(O)cc2O[C@@H]1c1cc(O)c(O)c(O)c1)c1cc(O)c(O)c(O)c1; assay: as §1; in short: as §2
[8] = system: Oc1cc(O)c2c(c1)O[C@H](c1ccc(O)c(O)c1)[C@H](O)[C@H]2c1c(O)cc(O)c2c1O[C@H](c1ccc(O)c(O)c1)[C@H](O)C2; assay: as §1; in short: as §2
[9] = system: Oc1cc(O)c2c(c1)O[C@H](c1cc(O)c(O)c(O)c1)[C@H](O)C2; assay: as §1; in short: as §2
[10] = system: Oc1cc(O)c2c(c1)O[C@H](c1ccc(O)c(O)c1)[C@H](O)C2; assay: as §1; in short: as §2
[11] = system: O=C1O[C@@H]2[C@@H](OC(=O)c3cc(O)c(O)c(O)c3-c3c1cc(O)c(O)c3O)[C@H](O)O[C@@H]1COC(=O)c3cc(O)c(O)c(O)c3-c3c(O)c(O)c4oc(=O)c5c(c(O)c(O)c6oc(=O)c3c4c65)-c3c(cc(O)c(O)c3O)C(=O)O[C@@H]21; assay: as §1; in short: as §2
[12] = system: O=C(OC[C@H]1O[C@@H](OC(=O)c2cc(O)c(O)c(O)c2)[C@H](O)[C@@H](OC(=O)c2cc(O)c(O)c(O)c2)[C@@H]1O)c1cc(O)c(O)c(O)c1; assay: as §1; in short: as §2
COC(=O)c1cc(O)c(O)c(O)c1 [13] = assay: as §1; in short: as §2
[14] = system: O=c1oc2c(O)c(O)cc3c(=O)oc4c(O)c(O)cc1c4c23; assay: (§3) Induction of H2O2-inactivated bovine milk lactoperoxidase pseudo-halogenating activity assessed as increase in hypothiocyanate formation by measuring ratio of Kcat to Km for substrate using thiocyanate as substrate by Lineweaver-Burk plot; in short: as §2
[15] = system: O=C(/C=C/c1ccc(O)c(O)c1)O[C@@H]1C[C@](O)(C(=O)O)C[C@@H](O)[C@H]1O; assay: as §3; in short: as §2
O=C(O)c1cc(O)c(O)c(O)c1 [16] = assay: as §3; in short: as §2
[17] = system: Oc1cc(O)c2c(c1)O[C@H](c1ccc(O)c(O)c1)[C@H](O)[C@H]2c1c(O)cc(O)c2c1O[C@H](c1ccc(O)c(O)c1)[C@H](O)[C@H]2c1c(O)cc(O)c2c1O[C@H](c1ccc(O)c(O)c1)[C@H](O)C2; assay: as §3; in short: as §2
[18] = system: Oc1cc(O)c2c(c1)O[C@@]1(c3ccc(O)c(O)c3)Oc3cc(O)c4c(c3[C@@H]2[C@H]1O)O[C@H](c1ccc(O)c(O)c1)[C@H](O)C4; assay: as §3; in short: as §2
[19] = system: O=C(O[C@@H]1Cc2c(O)cc(O)cc2O[C@@H]1c1cc(O)c(O)c(O)c1)c1cc(O)c(O)c(O)c1; assay: as §3; in short: as §2
[20] = system: Oc1cc(O)c2c(c1)O[C@H](c1ccc(O)c(O)c1)[C@H](O)[C@H]2c1c(O)cc(O)c2c1O[C@H](c1ccc(O)c(O)c1)[C@H](O)C2; assay: as §3; in short: as §2
[21] = system: Oc1cc(O)c2c(c1)O[C@H](c1cc(O)c(O)c(O)c1)[C@H](O)C2; assay: as §3; in short: as §2
[22] = system: Oc1cc(O)c2c(c1)O[C@H](c1ccc(O)c(O)c1)[C@H](O)C2; assay: as §3; in short: as §2
[23] = system: O=C1O[C@@H]2[C@@H](OC(=O)c3cc(O)c(O)c(O)c3-c3c1cc(O)c(O)c3O)[C@H](O)O[C@@H]1COC(=O)c3cc(O)c(O)c(O)c3-c3c(O)c(O)c4oc(=O)c5c(c(O)c(O)c6oc(=O)c3c4c65)-c3c(cc(O)c(O)c3O)C(=O)O[C@@H]21; assay: as §3; in short: as §2
[24] = system: O=C(OC[C@H]1O[C@@H](OC(=O)c2cc(O)c(O)c(O)c2)[C@H](O)[C@@H](OC(=O)c2cc(O)c(O)c(O)c2)[C@@H]1O)c1cc(O)c(O)c(O)c1; assay: as §3; in short: as §2
COC(=O)c1cc(O)c(O)c(O)c1 [25] = assay: as §3; in short: as §2
[26] = system: O=c1oc2c(O)c(O)cc3c(=O)oc4c(O)c(O)cc1c4c23; assay: (§4) Induction of H2O2-inactivated bovine milk lactoperoxidase pseudo-halogenating activity assessed as increase in hypothiocyanate formation by measuring substrate Km using thiocyanate as substrate by Lineweaver-Burk plot; in short: as §2
[27] = system: O=C(OC[C@H]1O[C@@H](OC(=O)c2cc(O)c(O)c(O)c2)[C@H](OC(=O)c2cc(O)c(O)c(O)c2)[C@@H](OC(=O)c2cc(O)c(O)c(O)c2)[C@@H]1OC(=O)c1cc(O)c(O)c(O)c1)c1cc(O)c(O)c(O)c1; assay: as §4; in short: as §2
[28] = system: O=C(/C=C/c1ccc(O)c(O)c1)O[C@@H]1C[C@](O)(C(=O)O)C[C@@H](O)[C@H]1O; assay: as §4; in short: as §2
O=C(O)c1cc(O)c(O)c(O)c1 [29] = assay: as §4; in short: as §2
[30] = system: Oc1cc(O)c2c(c1)O[C@H](c1ccc(O)c(O)c1)[C@H](O)[C@H]2c1c(O)cc(O)c2c1O[C@H](c1ccc(O)c(O)c1)[C@H](O)[C@H]2c1c(O)cc(O)c2c1O[C@H](c1ccc(O)c(O)c1)[C@H](O)C2; assay: as §4; in short: as §2
[31] = system: Oc1cc(O)c2c(c1)O[C@@]1(c3ccc(O)c(O)c3)Oc3cc(O)c4c(c3[C@@H]2[C@H]1O)O[C@H](c1ccc(O)c(O)c1)[C@H](O)C4; assay: as §4; in short: as §2
[32] = system: O=C(O[C@@H]1Cc2c(O)cc(O)cc2O[C@@H]1c1cc(O)c(O)c(O)c1)c1cc(O)c(O)c(O)c1; assay: as §4; in short: as §2
[33] = system: Oc1cc(O)c2c(c1)O[C@H](c1ccc(O)c(O)c1)[C@H](O)[C@H]2c1c(O)cc(O)c2c1O[C@H](c1ccc(O)c(O)c1)[C@H](O)C2; assay: as §4; in short: as §2
[34] = system: Oc1cc(O)c2c(c1)O[C@H](c1cc(O)c(O)c(O)c1)[C@H](O)C2; assay: as §4; in short: as §2
[35] = system: Oc1cc(O)c2c(c1)O[C@H](c1ccc(O)c(O)c1)[C@H](O)C2; assay: as §4; in short: as §2
[36] = system: O=C1O[C@@H]2[C@@H](OC(=O)c3cc(O)c(O)c(O)c3-c3c1cc(O)c(O)c3O)[C@H](O)O[C@@H]1COC(=O)c3cc(O)c(O)c(O)c3-c3c(O)c(O)c4oc(=O)c5c(c(O)c(O)c6oc(=O)c3c4c65)-c3c(cc(O)c(O)c3O)C(=O)O[C@@H]21; assay: as §4; in short: as §2
[37] = system: O=C(OC[C@H]1O[C@@H](OC(=O)c2cc(O)c(O)c(O)c2)[C@H](O)[C@@H](OC(=O)c2cc(O)c(O)c(O)c2)[C@@H]1O)c1cc(O)c(O)c(O)c1; assay: as §4; in short: as §2
COC(=O)c1cc(O)c(O)c(O)c1 [38] = assay: as §4; in short: as §2

In the case of “Lactoperoxidase (Bos taurus) (from UniProt P80025)”, the kcat [1] is reported as 29.3 s⁻¹, the kcat [2] is reported as “Not Active” and the kcat [3] is reported as 60.6 s⁻¹. The kcat (O=C(O)c1cc(O)c(O)c(O)c1 [4]) was 30.9 s⁻¹, the kcat [5] was 6.43 s⁻¹ and the kcat [6] was 60 s⁻¹. The kcat [7] was 13.9 s⁻¹, the kcat [8] was 4.53 s⁻¹ and the kcat [9] was 13.9 to 43.6 s⁻¹. For the same substance, the kcat [10] was 41.4 s⁻¹, the kcat [11] was 11.8 s⁻¹ and the kcat [12] was 63.7 s⁻¹. It also gave a kcat (COC(=O)c1cc(O)c(O)c(O)c1 [13]) of 80.3 s⁻¹, a kcat/Km [14] of 9.83e+07 M⁻¹ s⁻¹ and a kcat/Km [15] of 4.81e+07 M⁻¹ s⁻¹. The kcat/Km (O=C(O)c1cc(O)c(O)c(O)c1 [16]) was 200000 M⁻¹ s⁻¹, the kcat/Km [17] was 800000 M⁻¹ s⁻¹ and the kcat/Km [18] was 4.74e+06 M⁻¹ s⁻¹. The kcat/Km [19] was 4.38e+07 M⁻¹ s⁻¹, the kcat/Km [20] was 1.21e+07 M⁻¹ s⁻¹ and the kcat/Km [21] was 5.37e+07 M⁻¹ s⁻¹. The kcat/Km [22] was 6.84e+07 M⁻¹ s⁻¹, the kcat/Km [23] was 1.1e+06 M⁻¹ s⁻¹ and the kcat/Km [24] was 5.03e+07 M⁻¹ s⁻¹. The kcat/Km (COC(=O)c1cc(O)c(O)c(O)c1 [25]) was 6.47e+07 M⁻¹ s⁻¹, the Km [26] was 0.3 µM and the Km [27] was “Not Active”. For the same substance, the Km [28] was 1.26 µM, the Km (O=C(O)c1cc(O)c(O)c(O)c1 [29]) was 177 µM and the Km [30] was 8.41 µM. For the same substance, the Km [31] was 12.7 µM, the Km [32] was 0.32 µM and the Km [33] was 0.37 µM. It also gave a Km [34] of 0.32 to 0.81 µM, a Km [35] of 0.61 µM and a Km [36] of 10.6 µM. The Km [37] was 1.37 µM and the Km (COC(=O)c1cc(O)c(O)c(O)c1 [38]) was 1.24 µM.

From ChEMBL document CHEMBL4118024, “Tannins and Tannin-Related Derivatives Enhance the (Pseudo-)Halogenating Activity of Lactoperoxidase” (J Nat Prod, 2017)
